High-throughput results: PubChem, Broad Institute
Rows were chosen to be rich in hits. Some 3.5% of all compounds tested hit in one or more screens of this group.
Cneo AK release – Cryptococcus neoformans cell lysis inducers, primary screen, AK release luminescence, single concentration; C. neoformans lysis, adenylate kinase release luminescence, 4 h; normalised: neutral wells 0, clomiphene wells 100; lysis activity, % at 15 µM; hit rate 0.2% among 360,000;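 active = mean lysis activity across replicates of at least 80%, whatever share of replicates individually reach that level; inactive = mean lysis activity below 80%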
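Material – Cryptococcus neoformans yeast cells · Quantity – 5 × 10^6 yeast cells/mL · Buffer or medium – YPD medium · Compound – single dose · Timing – 4 h static compound exposure, 37 °C, read 1 h post-reagent · Signal – adenylate kinase release luminescence · Read-out basis – lysis from increased AK signal · Benchmarks – Clomiphene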
FGF22 binding – binders of human FGF22 protein, primary screen, FGF22 synaptogenesis inhibitor project, biophysical, thermal shift, single point. recombinant FGF22 thermal shift, SYPRO orange fluorescence; percent of sucrose octasulfate shift, DMSO zero. activity (Tm shift, normalised), % at 9.99 µM. hit rate 1.5% among 340,000;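 active = mean Tm shift, scaled 0 neutral to 100 positive control, at about 1.3% or above, every replicate too, limit read from the data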
Target sequence (Q9HCT0 whole entry, looked up): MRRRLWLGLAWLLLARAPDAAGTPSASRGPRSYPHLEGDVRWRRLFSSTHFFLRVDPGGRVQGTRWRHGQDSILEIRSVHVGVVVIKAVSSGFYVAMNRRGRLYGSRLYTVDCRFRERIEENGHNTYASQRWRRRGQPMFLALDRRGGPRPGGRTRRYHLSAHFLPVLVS
PGC1a acetyl inh – inhibitors of PGC1a acetylation signal, primary screen, cell-based, U2OS, AlphaScreen, inhibitor mode; hit rate 0.17% among 350,000; inhibition, % at 15.6 µM; AlphaScreen anti-acetyl-lysine; with virally co-expressed GCN5 acetyltransferase; AID 651687, 2012;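 active = every replicate shows inhibition of at least 40%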;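 note: 0% = neutral control wells and 100% = positive control wells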
ERAP1 inh – human ERAP1 aminopeptidase inhibitors, primary screen, biochemical, single point, plate reader; Endoplasmic reticulum aminopeptidase 1 (Homo sapiens), Q9NZ08; recombinant ERAP1, Leu-AMC fluorescence, 60 min; inhibition, % at 10.7 µM; hit rate 0.15% among 340,000; AID 652197, 2013;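 active = mean replicate inhibition of at least 30%, or all replicates individually reaching that 30% level; inactive = mean below 30% and not every replicate reaching it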;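 note: 0% = neutral control wells and 100% = L-leucinethiol positive control wells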
Env fusion inh – inhibitors of HIV-1 Env-driven cell-cell fusion, primary screen, HeLa-JRFL effector, CEM21 target cells, luciferase; hit rate 1.1% among 360,000; inhibition, % at 12.3 µM;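 active = mean replicate inhibition score of at least 50 and every replicate individually at or above 50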;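 note: 0% = plate neutral controls and 100% = maraviroc near 300 nM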
Ecoli rRNA inh – reduced GFP signal of wild-type E. coli, primary screen, bacterial rRNA inhibitor project, GFP/RFP fluorescence, OD600, single point. hit rate 1.6% among 350,000. GFP signal change (wild-type ribosome), % (test concentration not listed). AID 720706, 2013. E. coli WT GFP vs humanized-ribosome RFP mutants, 24 h; stronger effect = lower value; DMSO median 0, no signal -100;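 active = significant combined selectivity score with lowered wild-type GFP, culture density cut under 30%, mutant RFP and density less affected; inactive = any of these conditions unmet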
An asterisk follows results filed as active; · = no result given; [ ] = another dose, or the depositor's remark.

SMILES	Cneo AK release	FGF22 binding	PGC1a acetyl inh	ERAP1 inh	Env fusion inh	Ecoli rRNA inh
CCCCn1c(O)c(C(C)=NCCN2CCCCC2)c(=O)[nH]c1=O	-4.2	·	·	·	-67.7	·
O=C(O)c1ccc(Cl)nc1	·	43.5*	2.9	2.4	-5.2	5.1
CCN(CCCl)c1cc(CN(C)C)cc(NC(=O)c2ccc(C(=O)Nc3cc(CN(C)C)cc(N(CC)CCCl)c3)cc2)c1	·	-0.4	-3.9	48.9*	88.7*	-34.4
CCOC(=O)c1cnc(SCc2ccc(Cl)c(Cl)c2)nc1N1CC1	1.1	-0.4	-0.3	-5.1	-48.7	-7.9*
COc1ccc(C(CNC(=O)Cc2ccc(Cl)c(Cl)c2)N2CCCCC2)cc1 (centres undefined)	-0.8	0.0	·	-4.1	5.1	-31.9
CC(=O)N1CCN(Cc2ccc(Cl)nc2)CC1	0.5	0.0	7.3	1.8	-0.8	-9.9
Cc1ccc(N)c(C(=O)c2ccc(Br)cc2)c1	·	0.2	·	-8.9	3.2	-5.6
COC(=O)C1=C(c2ccccc2OCc2ccccc2)C[C@@H]2CC[C@H]1N2C(=O)NCCOc1ccccc1Cl	0.0	0.3	-26.8	-4.6	9.0	9.3
Cc1cc(OC(C)C(=O)NCc2ccncc2)c2c3c(c(=O)oc2c1)CCCC3 (centres undefined)	0.1	-0.1	-6.7	0.0	2.9	0.2
C[C@H]1[C@@H](OS(=O)(=O)O)C[C@@H]2C[C@H]([C@@H](O)c3cc(=O)[nH]c(=O)[nH]3)NC3=NC[C@H]1N32	0.2	·	93.5*	·	·	·
CC/C(=N\NC(=S)Nc1ccccc1)c1c(O)[nH]c(=O)[nH]c1=O	1.7	0.1	1.3	8.6	-0.9	2.4
CCN1C(=O)N(CC)C(=O)C2(Cc3ccccc3N3CCN(c4ccccc4)CC32)C1=O (centres undefined)	15.2	-0.1	-1.7	1.4	23.1	·
C=C1C(=O)O[C@H]2[C@H]1[C@H](OC(=O)CC(=O)O[C@@H]1C[C@@H](C)[C@@H]3C=CC(=O)[C@@]3(C)[C@H]3OC(=O)C(=C)[C@H]13)C[C@@H](C)[C@H]1C=CC(=O)[C@]12C	-3.6	-0.3	·	·	-51.7	11.5
C=C(CC1CC(O)[C@]2(C)OC3CC4OC5C[C@]6(C)O[C@]7(C)CCC8OC9C[C@]%10(C)OC%11C(C)=CC(=O)OC%11CC%10OC9C[C@@H](C)C8OC7CC6O[C@]5(C)C/C=C\C4OC3CC2O1)C(=O)O (some centres undefined)	-1.3	0.2	3.7	51.4*	11.0	9.8
CC=Cc1ccc2n(c1=O)C[C@@H]1[C@@H](CO)[C@H](C(=O)OC)[C@H]2N1S(=O)(=O)c1cccc(C)c1 (mixture of isomers)	1.1	0.0	·	2.1	61.1*[16.7 µM]	0.7
O=c1[nH]c2ccccc2n1C1CCN(C(c2nnnn2Cc2ccccc2)C2CC2)CC1 (centres undefined)	-9.7	0.4	24.3	-3.4	33.0	-16.3
Nc1cncc(C(=O)O)c1	15.7	-0.1	-4.3	1.7	-2.6	84.2
O=C(Cc1ccccn1)N1CC2(C1)[C@H](c1ccccc1)[C@H](CO)N2Cc1ccccn1	·	0.1	5.9	7.6	·	2.7
C=C1C(=O)O[C@@H]2C[C@@H](C)[C@@H]3C=CC(=O)[C@@]3(C)[C@@H](OC(=O)CC(=O)O[C@H]3[C@@H]4C(=C)C(=O)O[C@@H]4C[C@@H](C)[C@@H]4C=CC(=O)[C@]43C)[C@H]12	-1.4	0.1	·	-1.3	108.9*	5.5
CC(Cc1ccccc1Sc1ccc(O)cc1)N(C)C (centres undefined)	·	·	2.8	·	·	·
O=C(CN1CCOCC1)c1ccc2cc[nH]c2c1	-2.0	0.0	-0.6	4.4	-3.6	-3.5
